Source: PubChem BioAssay
M1 agonist = M1 muscarinic receptor agonism | CHO-M1 cells, Fluo-4 calcium fluorescence, agonist mode; stronger effect = higher value | B-score at 10 µM | 3% of 64,000 active;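 active = fluorescence rise, raw or as B-score row- and column-corrected plate score, outside the 99.7% band of its plate's samples, either direction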
S1P1 ag-PAM = S1P1 (human) agonism or agonism potentiation | P21453 | S1P1 CRE-bla cells, forskolin, beta-lactamase FRET, potentiator mode; S1P1 agonist co-added at EC20, 2 nM; 100% = saturating reference agonist, 0% = basal | activation, % at 9.5 µM | 0.57% of 56,000 active | AID 449;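 active = activation above a cutoff set at the mean activation of all tested compounds plus 3 SD, cut at about 54% in these data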;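 also: forskolin at 4 µM as EC80 and the EC20 agonist is SEW2871; 100% = SEW2871 at its EC100 plus forskolin at EC80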
D1 allo mod = allosterically modulates the human D1 dopamine receptor; P21728; HEK293 D1, CRE-luciferase, dopamine EC30 potentiation; actives deviate in either direction; B-score at 10 µM; 5.9% of 58,000 active; AID 641;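 active = luminescence count or its row- and column-corrected plate score outside the 99.7% band of the plate's sample wells, on either side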
M1 antag = blocks the rat M1 muscarinic receptor response to acetylcholine; CHO-M1 cells, Fluo-4 calcium, ACh EC80 antagonist mode; stronger effect = lower value; B-score at 10 µM; 3.4% of 64,000 active; AID 628;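 active = calcium fluorescence response, raw or row-and-column corrected B-score, differing from the plate sample mean either way at a set confidence level, mostly lower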
Target sequence (P08482 whole entry, looked up): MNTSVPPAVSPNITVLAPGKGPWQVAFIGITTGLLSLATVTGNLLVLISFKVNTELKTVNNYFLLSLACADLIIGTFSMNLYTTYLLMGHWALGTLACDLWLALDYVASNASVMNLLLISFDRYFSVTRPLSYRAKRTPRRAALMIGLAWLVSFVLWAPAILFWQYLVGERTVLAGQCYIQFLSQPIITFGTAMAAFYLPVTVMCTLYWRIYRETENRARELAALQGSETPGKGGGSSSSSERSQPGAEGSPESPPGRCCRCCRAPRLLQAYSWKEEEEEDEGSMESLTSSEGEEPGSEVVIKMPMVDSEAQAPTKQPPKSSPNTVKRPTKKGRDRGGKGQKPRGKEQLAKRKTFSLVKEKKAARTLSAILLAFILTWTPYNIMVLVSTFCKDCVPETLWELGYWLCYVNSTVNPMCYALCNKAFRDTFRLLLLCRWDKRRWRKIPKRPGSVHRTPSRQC
S1P3 agonist = agonists of human S1P3 receptor | Q99500 | 0.1% of 60,000 active | S1P3 NFAT-BLA reporter cells, agonism, FRET ratio; relative to 1 µM S1P, basal subtracted | activation, % at 4.5 µM;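 active = activation above the screen-wide mean plus 3 SD, cut at about 4.5% in these data, passing the limit was not always enough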
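Benchmarks: high control 1 µM S1P / System: stable CHO line with human S1P3, Gα16, NFAT-BLA reporter / Dosing: single compound concentration, 4.5 µM final / Timing: 4 h compound at 37 °C, 2 h substrate at RT / Measured by: FRET β-lactamase substrate fluorescence, excitation 405 nm, 460/535 nm emission ratio, background-subtracted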
M1 agonist conf = rat M1 muscarinic agonism, confirmation. shares compounds with M1 agonist. CHO-M1 cells, Fluo-4 calcium fluorescence, agonist mode; actives lie on both sides. fluorescence change (max-min) at 10 µM. 19% of 1,700 active;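 active = fluorescence change differs from the solvent-only DMSO control mean at a set confidence level in both duplicate runs; inconclusive = differs from solvent-only control mean in just one of two runs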;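 also: an EC20 dose of acetylcholine follows compound addition during the same imaging run; raw fluorescence intensity difference in instrument units with no normalization to controls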
M4 ag counter = rat M4 muscarinic agonism, M1 counter-screen. shares compounds with M1 agonist. CHO M4/Gqi5 cells, Fluo-4 calcium fluorescence, agonist mode; actives lie on both sides. fluorescence change (max-min) at 10 µM. 9% of 1,700 active. AID 1741;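 active = fluorescence change differing from the plate's solvent-only control wells at 99.7% confidence in both duplicates, whether higher or lower; inconclusive = differs from solvent controls in only one of two duplicates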
* = called active by the depositor; ? = inconclusive; / = no result given. Most compounds without a hit are left out; they make up all but 11% or so of the library.

SMILES	M1 agonist	S1P1 ag-PAM	D1 allo mod	M1 antag	S1P3 agonist	M1 agonist conf	M4 ag counter
CC(C)(C)c1cc(-c2ccco2)c(C#N)c(SCC#N)n1	0.26	5	0.048	0.4	3	/	/
COc1ccc(OC)c(NC(=O)C2C3C=CC(C3)C2C(=O)NCc2ccccn2)c1 (centres undefined)	-1.1	3	0.53	0.13	-1	/	/
CCOC(=O)c1ccc(Nc2nnc(C(C)(C)C)c(=O)[nH]2)cc1	3.5*	/	0.084	-0.42	/	-17	-1.1
Cc1ccc(-c2noc(CSc3nnnn3C3CCCCC3)n2)cc1	0.18	23	/	-2	-2	/	/
CCOC(=O)Cc1csc(NC(=O)COc2ccccc2)n1	-1.4	/	0.048	-1	-1	/	/
COc1ccc(S(=O)(=O)Cc2ccc(C(=O)N3CCN(c4ccc(Cl)cc4)CC3)o2)cc1	2.3*	69	-0.83	-0.46	-1	-4.3	-10
CC(=O)Nc1cccc(NC(=O)CSc2nnnn2Cc2ccccc2)c1	0.53	-6	-1	0.91	-1	/	/
COC(=O)c1cccc(C(=O)Nc2cnc3ccccc3c2)n1	3.7*	-14	-0.34	-0.44	1	-11	?
Cc1noc(C(=O)Nc2sc3c(c2C#N)CCC3)c1Cl	-3.6*	-5	-0.59	-0.68	1	2.9	-20
CC(C)N1CC=C2C(C#N)=C(N)C(C#N)(C#N)C(c3ccccc3)C2C1 (centres undefined)	225*	12	/	-0.3	5	427*	400*
CC(=O)Nc1cccc(NC(=O)c2oc3ccccc3c2C)c1	2.3*	-2	-1.3	-0.29	0	-16	-15
CC(Nc1ncnc2nc[nH]c12)c1ccccc1 (centres undefined)	2.8*	-7	-0.81	0.32	-1	-14	-29
CC1CCN(C(=O)CSc2nnc(Cc3cc(=O)[nH]c(=O)[nH]3)n2-c2ccc(Cl)cc2)CC1	1.2	10	-0.089	-0.17	1	/	/
Cc1cccc(N2CCN(C(=O)Cn3sc4nc(C)cc(C)c4c3=O)CC2C)c1 (centres undefined)	5.3*	19	-0.1	-0.62	-1	-24*	-67*
COc1ccc(CC(=O)Nc2cccc(-c3nnc(-c4cccc(C)c4)o3)c2)cc1OC	6.6*	/	-2.7*	-7.3*	-2	-20	?
COc1ccc(C2CC(=O)N3CN(c4ccc(C)c(Cl)c4)CSC3=C2C#N)cc1OC (centres undefined)	10*	-26	/	0.093	0	?	-29
N#Cc1ccc(NC(=O)Nc2ccc(Cl)cc2)cc1	3.1*	129*	-2.6	-0.34	0	29	13
Cn1c(NC(=O)Cc2ccc(F)cc2)cc(=O)n(C)c1=O	-0.37	-23	2.4	-0.13	0	/	/
CCN(CC)S(=O)(=O)c1cccc(-c2nnc(SCCOc3ccccc3C)o2)c1	5.6*	8	/	-1.2	-1	18	?
O=S(=O)(Nc1ccc(N2CCCCC2)cc1)c1cccs1	2.9	18	0.91	-0.015	0	/	/
O=C(Nc1ccc2c(c1)OCCO2)c1ccc(Br)c(S(=O)(=O)N2CCOCC2)c1	11*	-6	0.017	-0.65	-2	?	-68
Cc1cc(C)c2cc3c(ccn3C3OC[C@H](O)[C@H](O)[C@H]3O)cc2n1 (some centres undefined)	36*	-8	-0.042	-0.62	-1	201*	156
Cc1c(C(=O)NCCC2=CCCCC2)oc2ccc(S(=O)(=O)N3CCOCC3)cc12	15*	/	/	-2.9*	/	?	-54
COc1cc(C2C(C#N)=C(N)Oc3n[nH]c(-c4ccncc4)c32)cc(OC)c1OC (centres undefined)	-1.3	-5	0.76	2	0	/	/
CCCCC(=O)Nc1ccc2oc(-c3ccncc3)nc2c1	2.5*	/	0.43	0.098	0	?	-49
SMILES	M1 agonist	S1P1 ag-PAM	D1 allo mod	M1 antag	S1P3 agonist	M1 agonist conf	M4 ag counter
Cc1cc(C)n(-c2nc3ccccc3nc2N2CCN(C(=O)c3ccc(Cl)cc3)CC2)n1	0.85	/	0.59	-0.014	-1	/	/
O=C(CN1CCOCC1)NCc1ccccc1	0.38	-53	0.19	1	9	/	/
CCC(c1nnc(SCC(=O)Nc2nnc(-c3ccccc3)o2)n1Cc1ccccc1)N(C)C (centres undefined)	0.11	-23	1.1	0.2	-1	/	/
COC(=O)COc1ccc(S(=O)(=O)NCc2ccncc2)cc1	2.7*	5	-2.4	-2*	-1	-18	?
CCN(CC)C(=O)C(C)N(C#N)c1nc(NC(C)C)nc(NC(C)C)n1 (centres undefined)	0.33	/	1.5	0.14	/	/	/
N#Cc1c(NC(=O)CSC2=NCCS2)sc2c1CCCC2	-0.36	-3	0.83	0.0088	-1	/	/
CC1(C)CC(=O)c2cc(OCC(=O)NCCN3CCCc4ccccc43)ccc2O1	0.8	-2	0.047	-0.012	-1	/	/
CCC1Oc2ccc(C)cc2N(CC(=O)NCCN2CCCCCC2)C1=O (centres undefined)	-0.66	-25	0.3	0.55	-1	/	/
CCOc1ccc(NC(=O)CCN2CCN(c3ccccc3OC)CC2)cc1	-1.7	-2	/	-0.58	-1	/	/
CC(C)c1nc(SCC(=O)N2CCN(c3ccccc3)CC2)c2c(=O)n(C)c(=O)n(C)c2n1	5.7*	14	-3.9*	-3.6*	1	?	-49
N#Cc1cccc(NC(=O)c2nc(-c3ccccc3)n(-c3ccccc3)n2)c1	3.5*	53	1.9	-0.55	0	-11	-44
CCN=C1SC(CC(=O)NC2CCCCC2)C(=O)N1CC (centres undefined)	0.21	-4	0.049	0.13	0	/	/
O=C(CCC1CCCCC1)N1CCN(Cc2ccc3c(c2)OCO3)CC1	6.1*	/	-0.71	-0.75	-1	-12	?
COc1ccc(-c2csc(N(CCCN(C)C)C(=O)c3cccs3)n2)cc1	27*	-7	-0.42	-9.5*	1	11	-37
CCCc1nc(SCC(=O)N2CCN(c3ccccc3)CC2)c2c(=O)n(C)c(=O)n(C)c2n1	7.2*	14	-1.6	-8.1*	0	-10	-59
CCOC(=O)C(NC(=O)N1CCCCC1)(c1ccccc1)C(F)(F)F (centres undefined)	0.88	-17	0.16	0.23	0	/	/
COc1cc(C(=O)NCc2ccco2)cc(OC)c1OC	0.02	-8	-0.22	-1.8	-1	/	/
COc1ccccc1NC(=O)Cc1nn(C)c(=O)c2ccccc12	2.7*	23	-0.56	-0.85	-1	0.79	?
CCOC(=O)N1CCN(c2nc3ccccc3nc2C(C#N)C(=O)NCCc2ccccc2)CC1 (centres undefined)	22*	8	-0.035	-0.62	-1	?	81
FC(F)(F)c1nc2ncc(Cl)cc2[nH]1	-1.1	6	-0.46	-0.27	0	/	/
